# Source: PubChem BioAssay
# Activity calls are given as the source filed them.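 The calls were made as follows, unless noted: active = viability at or under a set limit in both replicates, limit being median viability minus 3 SD (cut at about 48% in these data, passing the limit was not always enough); inconclusive = at or under the limit in just one replicate; inactive = at or above the limit in both replicates.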
# Tests used:
# [1] = Her2 expression decrease, cell viability multiplex – SKBR3 breast tumor cells, AlphaScreen, ATP viability, primary screen (AID 461;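 active = Her2 level under about 52% in both replicate screens, with viability over 70% of control, limit read from the data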;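 as to Her2 level: lower value means less Her2 protein in the cells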;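 as to viability: percent of carrier control wells set as 100% viability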); conditions: SKBR3 Her2 protein level, 18-24 h, measured here: SKBR3 viability, ATP luminescence, at 10 µM
# [2] = target: Receptor tyrosine-protein kinase erbB-2 (Homo sapiens) (UniProt P04626); assay: as above; conditions: 18-24 h, at 10 µM, stronger effect = lower value
# [3] = reduced viability of SK-BR-3 breast cancer cells – cell-based, 24 h, human, pilot screen (AID 572;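 active = viability at or below 10% of carrier control in both of two separate runs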;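 also: compound exposure lasted between 18 and 24 h rather than exactly 24 h; 100% = carrier-treated control wells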); conditions: SK-BR-3 viability, CellTiter-Glo luminescence, at 10 µM, stronger effect = lower value
# [4] = HUVEC growth inhibition – cell-based, human, primary screen (AID 575;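 active = viability at or below 30% in both replicate assays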;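 also: 100% = median of untreated cell wells with 0.1% DMSO on each plate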); conditions: HUVEC proliferation, CellTiter-Glo luminescence, 72 h; at 10 µM; stronger effect = lower value
# Procedure, shortened: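 Test system: primary human umbilical vein endothelial cells. Quantity: 1250 cells/well. Compound: single 10 µM dose, 0.1% DMSO, from 5x medium stock. Timing: 72 h treatment at 37 °C. Detection: ATP-based CellTiter-Glo luminescent read. Benchmarks: vehicle and MePR control wells. Format: 384-well plates coated with collagen.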
# [5] = H69AR cell proliferation blockers – human, duplicate replicates, primary screen (AID 580); conditions: H69AR lung tumor cells viability, ATP luminescence, 72 h; at 10 µM; stronger effect = lower value;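 also: 100% = mean luminescence of untreated wells and 0% = no signal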
# [6] = MRP1 drug-resistance reversers in H69AR cells – cell-based, doxorubicin co-treatment, pilot screen (AID 601;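 active = viability loss from added drug above about 55%, and viability with drug at most 40%, in both replicates, limit read from the data, passing the limit was not always enough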); conditions: CellTiter-Glo, 72 h, at 10 µM; for differential viability (reversal): stronger effect = higher value
# [7] = yeast transport mutant growth inhibition pilot in 384-well plates, post-Golgi transport modulator project (AID 636; in the data active = inhibition above about 31%); conditions: absorbance 615 nm, about 18 h, stronger effect = higher value
# [8] = growth suppression of yeast trafficking mutant, preliminary HTS, modulators of trafficking downstream of Golgi apparatus project, 1536-format plate, OD 615 nm (AID 637; in the data active = inhibition above about 30%); conditions: yeast transport mutant growth, absorbance 615 nm, 18 h; stronger effect = higher value
# [9] = H69AR cells + 2 uM doxorubicin, measured here: viability with 2 uM doxorubicin, stronger effect = lower value
# [10] = H69AR cells, compound alone cytotoxicity
# Receptor tyrosine-protein kinase erbB-2 (Homo sapiens), sequence (P04626 whole entry, looked up): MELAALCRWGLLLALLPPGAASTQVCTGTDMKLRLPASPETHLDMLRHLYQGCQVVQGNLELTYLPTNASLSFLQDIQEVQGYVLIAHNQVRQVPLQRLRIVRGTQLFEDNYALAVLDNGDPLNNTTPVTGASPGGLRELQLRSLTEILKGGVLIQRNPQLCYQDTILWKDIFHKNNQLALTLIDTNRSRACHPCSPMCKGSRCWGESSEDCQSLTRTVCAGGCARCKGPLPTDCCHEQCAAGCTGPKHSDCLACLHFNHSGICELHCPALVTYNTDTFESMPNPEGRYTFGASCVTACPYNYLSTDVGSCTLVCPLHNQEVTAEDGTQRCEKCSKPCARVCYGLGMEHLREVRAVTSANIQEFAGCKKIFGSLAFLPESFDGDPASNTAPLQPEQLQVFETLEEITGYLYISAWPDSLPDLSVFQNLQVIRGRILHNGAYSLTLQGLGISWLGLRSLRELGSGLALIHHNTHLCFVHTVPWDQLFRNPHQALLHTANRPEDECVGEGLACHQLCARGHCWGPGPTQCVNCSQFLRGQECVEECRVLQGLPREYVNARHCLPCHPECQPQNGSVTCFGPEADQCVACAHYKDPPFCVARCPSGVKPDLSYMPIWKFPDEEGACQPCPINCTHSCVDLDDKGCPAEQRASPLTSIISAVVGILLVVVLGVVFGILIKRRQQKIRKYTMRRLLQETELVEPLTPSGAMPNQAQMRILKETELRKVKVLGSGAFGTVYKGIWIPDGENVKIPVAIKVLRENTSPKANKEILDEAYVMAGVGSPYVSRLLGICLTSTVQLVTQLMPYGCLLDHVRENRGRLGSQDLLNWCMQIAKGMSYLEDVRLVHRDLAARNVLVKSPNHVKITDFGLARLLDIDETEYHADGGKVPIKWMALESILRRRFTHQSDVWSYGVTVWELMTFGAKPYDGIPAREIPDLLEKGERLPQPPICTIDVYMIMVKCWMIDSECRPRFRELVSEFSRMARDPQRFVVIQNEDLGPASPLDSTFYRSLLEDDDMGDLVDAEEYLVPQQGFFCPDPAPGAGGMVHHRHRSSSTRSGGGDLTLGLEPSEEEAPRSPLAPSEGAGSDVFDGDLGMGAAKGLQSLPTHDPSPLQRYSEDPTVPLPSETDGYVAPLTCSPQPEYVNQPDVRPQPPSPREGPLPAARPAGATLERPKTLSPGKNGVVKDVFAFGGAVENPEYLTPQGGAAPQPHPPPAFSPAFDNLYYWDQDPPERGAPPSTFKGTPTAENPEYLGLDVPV
Structure (SMILES),viability [1] [%],Her2 level [2],viability [3],viability [4],viability [5],differential viability (reversal) ([6]; H69AR cells + 2 uM doxorubicin),"viability [6, 9] [%]","viability [6, 10] [%]",inhibition [7],inhibition [8]
CC(=O)c1ccc(NC2OC(C)C(O)C(O)C2O)cc1 (stereo not given),121,112% (inactive),121% (inactive),100% (inactive),91.3% (inactive),1.54% (inactive),89.8,91.3,2.24% (inactive),-6.67% (inactive)
COc1ccccc1OC(=O)c1ccc2nsnc2c1,110,89% (inactive),110% (inactive),91.8% (inactive),100% (inactive),11.6% (inactive),88.4,100,-8.16% (inactive),-6.55% (inactive)
COc1ccc2cc(CN(Cc3ccco3)C(c3nnnn3C3CCCCC3)C(C)C)c(=O)[nH]c2c1 (stereo not given),100,83% (inactive),100% (inactive),47.1% (inactive),33.1% (active),7.31% (inactive),25.8,33.1,-0.54% (inactive),-4.59% (inactive)
COc1ccccc1NC(=O)CSc1nnc(CC(=O)Nc2ccccc2)n1C,96,80.5% (inactive),96% (inactive),113% (inactive),91% (inactive),-2.08% (inactive),93.1,91,-2.99% (inactive),-2% (inactive)
c1ccc(N2CCN(Cc3ccnc4ccccc34)CC2)cc1,98,81.5% (inactive),98% (inactive),71.2% (inactive),72.4% (inactive),-21.1% (inactive),93.5,72.4,-6.22% (inactive),-0.82% (inactive)
COc1cc(NS(=O)(=O)c2ccc(Br)s2)cc(OC)c1,87,104% (inactive),87% (inactive),89.6% (inactive),99.9% (inactive),5.59% (inactive),94.3,99.9,-6.53% (inactive),-7.7% (inactive)
Cc1ccc(NC(=O)c2cc(S(=O)(=O)N3CCC4(CC3)OCCO4)ccc2F)cc1,101,143% (inactive),101% (inactive),90.7% (inactive),99.3% (inactive),2.58% (inactive),96.7,99.3,1.97% (inactive),-11% (inactive)
Cn1c(SC/C=C/c2ccccc2)nnc1-c1cnccn1,80.5,102% (inactive),80.5% (inactive),114% (inactive),94.3% (inactive),10.3% (inactive),84,94.3,2.27% (inactive),-5.48% (inactive)
CCOc1ccc2ccccc2c1C(=O)N1CCN(c2ccccc2)CC1,95,83.5% (inactive),95% (inactive),47.3% (inactive),9.8% (active),-57% (inactive),66.8,9.8,-2.8% (inactive),-10.6% (inactive)
O=c1cc(-c2ccc(Cl)cc2)[nH][nH]1,108,84% (inactive),108% (inactive),93.5% (inactive),91.6% (inactive),5.75% (inactive),85.9,91.6,-7.84% (inactive),1% (inactive)
CCN(CC)CCOc1cccc(C(C)C)c1,90.5,95.5% (inactive),90.5% (inactive),92.6% (inactive),109% (inactive),17.4% (inactive),91.8,109,3.25% (inactive),-1.64% (inactive)
Cn1c(=O)c2c(nc(NCc3ccc4c(c3)OCO4)n2Cc2ccccc2F)n(C)c1=O,82,60% (inactive),82% (inactive),105% (inactive),76% (inactive),-8.01% (inactive),84,76,-3.65% (inactive),7.3% (inactive)
CC1CCc2cc(F)cc3c(O)c(C(=O)NCC4CCCO4)c(=O)n1c23 (stereo not given),93.5,94% (inactive),93.5% (inactive),80.8% (inactive),85.6% (inactive),-8.57% (inactive),94.2,85.6,0.66% (inactive),-9.84% (inactive)
Cc1ccc(C(c2nnnn2CCC(C)C)N2CCN(C)CC2)cc1 (stereo not given),90.5,84% (inactive),90.5% (inactive),97.9% (inactive),98.8% (inactive),5.6% (inactive),93.2,98.8,-6.67% (inactive),1.97% (inactive)
COC(=O)C(C)NC(=O)C12CC3CC(CC(C3)C1)C2 (stereo not given),92,123% (inactive),92% (inactive),107% (inactive),99.7% (inactive),4.86% (inactive),94.8,99.7,-1.54% (inactive),-5.33% (inactive)
